In ChEMBL document CHEMBL1134977, “Design and synthesis of ethyl pyrrolidine-5,5-trans-lactams as inhibitors of hepatitis C virus NS3/4A protease” (Bioorg Med Chem Lett, 2002) one finds IC50 and inhibition data, which are given here for twelve molecules.

The structures appear in SMILES notation. Residues, ends and D or L forms follow the SMILES beside them. *: point of attachment. X1 = CCC1C(=O)N(S(C)(=O)=O)[C@H]2CCN(*)[C@H]12 Some results are limits rather than exact numbers.

The target in experiment [1] is T1, Hepatitis C virus serine protease, NS3/NS4A (Hepatitis C virus, UniProt A3EZI9+D2K2A8). In words: Inhibitory concentration against hepatitis C virus NS3/4A protease on 18 h pre-incubation in fluorogenic assay. In kind it is protein-complex assay, Hepacivirus hominis. The method in brief: (§1)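 Fluorogenic assay with full-length NS3/4A protein at 20 nM (NS3:4A 1:1). Substrate was Abz-E-D-V-V-P-C-S-M-S-(3-NO2)-Y-H at 25 µM (Km 5 µM). Compound was pre-incubated with enzyme for 4 or 18 h before substrate addition.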
T1 sequence (D2K2A8 whole entry): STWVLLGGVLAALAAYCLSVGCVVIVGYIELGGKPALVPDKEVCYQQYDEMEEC
T1 sequence (A3EZI9 whole entry): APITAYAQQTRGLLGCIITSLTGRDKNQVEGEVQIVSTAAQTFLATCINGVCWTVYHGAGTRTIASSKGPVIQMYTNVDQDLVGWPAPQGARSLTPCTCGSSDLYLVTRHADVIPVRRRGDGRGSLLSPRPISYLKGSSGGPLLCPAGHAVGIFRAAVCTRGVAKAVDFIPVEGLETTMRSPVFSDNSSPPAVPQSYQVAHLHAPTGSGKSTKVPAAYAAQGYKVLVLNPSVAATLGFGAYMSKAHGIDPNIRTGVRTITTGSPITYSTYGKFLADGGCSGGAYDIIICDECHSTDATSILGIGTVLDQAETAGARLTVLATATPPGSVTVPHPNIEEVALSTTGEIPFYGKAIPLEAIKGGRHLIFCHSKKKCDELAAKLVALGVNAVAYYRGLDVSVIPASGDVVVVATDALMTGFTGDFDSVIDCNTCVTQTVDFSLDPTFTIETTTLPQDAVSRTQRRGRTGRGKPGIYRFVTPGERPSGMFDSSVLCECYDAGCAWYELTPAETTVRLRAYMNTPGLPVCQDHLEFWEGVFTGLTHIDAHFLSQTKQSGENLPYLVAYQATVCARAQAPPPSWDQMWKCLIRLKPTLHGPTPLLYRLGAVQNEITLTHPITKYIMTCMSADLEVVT

The target of experiment [2] is T1, Hepatitis C virus serine protease, NS3/NS4A. In words: Inhibitory concentration against hepatitis C virus NS3/4A protease on 4 hr pre-incubation in fluorogenic assay. Format: protein-complex assay, Hepacivirus hominis. The method in brief:
as §1

Experiment [3] shares this target. Kind of experiment: Inhibitory concentration against hepatitis C virus NS3/4A protease on 4 hr pre-incubation in chromogenic assay. Format: protein-complex assay, Hepacivirus hominis. The method in brief:
(§2)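 Chromogenic read-out with the NS3 protease domain at 0.56 µM and synthetic 18-mer NS4A cofactor peptide at 0.8 µM. Substrate was Ac-E-D-V-V-P-C-pNO2 anilide at 1.5 mM (Km 1.85 mM). Compound was pre-incubated with enzyme for 2, 4 or 18 h before substrate addition.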

For experiment [4] the target is unchanged. Kind of experiment: Inhibitory concentration against hepatitis C virus NS3/4A protease on 18 hr preincubation in chromogenic assay. In kind it is protein-complex assay, Hepacivirus hominis. The method in brief: as §2
The target of experiment [5] is T2, Hepatitis C virus serine protease, NS3/NS4A (Hepatitis C virus) (UniProt D2K2A8+A3EZI9). In words: Compound was tested for inhibition of hepatitis C virus NS3/4A protease at 100 uM 2 hr pre-incubation in chromogenic assay. In kind it is protein-complex assay. The settings on record: Hepacivirus hominis.
The target in experiment [6] is T2, Hepatitis C virus serine protease, NS3/NS4A (Hepatitis C virus). In words: Inhibitory concentration against hepatitis C virus NS3/4A protease on 18 h pre-incubation in chromogenic assay. Format: protein-complex assay. Details: concentration or dose not given beside the values. The settings on record: Hepacivirus hominis; concentration not given here. The method in brief:
as §2

In experiment [7] the target is T1, Hepatitis C virus serine protease, NS3/NS4A. Kind of experiment: Inhibitory concentration against hepatitis C virus NS3/4A protease on 2 hr pre-incubation in chromogenic assay. Format: protein-complex assay, Hepacivirus hominis. The method in brief: as §2

Consider `CC[C@H]1C(=O)N(C(C)=O)[C@H]2CCN(C(=O)[C@@H](NC(=O)OC(C)(C)C)C(C)C)[C@H]12`, for which the IC50 in experiment [1] was 447 µM; in experiment [2], 216 µM; in experiment [3] it was above 400 µM; in experiment [4], 147 µM.

Regarding `CCC1C(=O)N(S(C)(=O)=O)[C@H]2CCN(C(=O)[C@@H]3CCCN3C(=O)[C@@H](NC(=O)[C@H](CC(=O)O)NC(=O)[C@H](CCC(=O)O)NC(C)=O)C(C)C)[C@H]12` (stereo partly specified) (Ac-EDVP-X1), the inhibition in experiment [5] was found to be 5%; in experiment [6], 11%.

Take `CCC1C(=O)N(S(C)(=O)=O)[C@H]2CCN(C(=O)[C@@H](NC(=O)[C@@H](NC(=O)[C@H](CC(=O)O)NC(=O)[C@H](CCC(=O)O)NC(C)=O)C(C)C)C(C)C)[C@H]12` (stereo partly specified) (Ac-EDVV-X1): the IC50 in experiment [7] is 69 µM; in experiment [1], 284 µM; in experiment [2] it was above 400 µM; in experiment [3], 69 µM; in experiment [4], 19 µM.

Take `CCC1C(=O)N(S(C)(=O)=O)[C@H]2CCN(C(=O)[C@@H](NC(=O)OC(C)(C)C)C(C)C)C12` (single isomer, unassigned): the IC50 in experiment [1] was determined as 140 µM; in experiment [2] it was 182 µM; in experiment [3], 62 µM; in experiment [4], 27 µM. This molecule also had an inhibition in experiment [5] of 52%.

With `CC[C@@H]1C(=O)N(S(C)(=O)=O)[C@H]2CCN(C(=O)[C@@H](NC(=O)OC(C)(C)C)C(C)C)[C@H]12`, the IC50 in experiment [3] came out at 30 µM; in experiment [4], 22 µM.

For the molecule `CCC1C(=O)N(S(C)(=O)=O)[C@H]2CCN(C(=O)CNC(=O)[C@@H](NC(=O)[C@H](CC(=O)O)NC(=O)[C@H](CCC(=O)O)NC(C)=O)C(C)C)[C@H]12` (stereo partly specified) (Ac-EDVG-X1), the inhibition in experiment [5] is 10%; in experiment [6], 24%.

Regarding `CC[C@@H]1C(=O)N(C(C)=O)[C@H]2CCN(C(=O)[C@@H](NC(=O)OC(C)(C)C)C(C)C)[C@H]12`, the IC50 in experiment [1] was determined as 194 µM; in experiment [2] it was 193 µM; in experiment [3] it was 88 µM; in experiment [4] it was 45 µM.

As for `CCC1C(=O)N(S(C)(=O)=O)[C@H]2CCN(C(=O)[C@@H](NC(=O)[C@@H](NC(C)=O)C(C)C)C(C)C)[C@H]12` (stereo partly specified), the inhibition in experiment [5] was 21%; in experiment [6], 45%.

For `CCC1C(=O)N(S(C)(=O)=O)[C@H]2CCN(C(=O)C(NC(=O)[C@@H](NC(=O)[C@H](CC(=O)O)NC(=O)[C@H](CCC(=O)O)NC(C)=O)C(C)C)C(C)C)[C@H]12` (single isomer, unassigned), the inhibition is 24% in experiment [5] and 85% in experiment [6].

`CC[C@H]1C(=O)N(S(C)(=O)=O)[C@H]2CCN(C(=O)[C@@H](NC(=O)OC(C)(C)C)C(C)C)[C@H]12`: the IC50 was 172 µM in experiment [1], 341 µM in experiment [2], 99 µM in experiment [3] and 28 µM in experiment [4].

Consider `CCC1C(=O)N(S(C)(=O)=O)[C@H]2CCN(C(=O)[C@@H](NC(=O)[C@@H](NC(=O)[C@H](CC(=O)O)NC(C)=O)C(C)C)C(C)C)[C@H]12` (stereo partly specified), for which the inhibition in experiment [5] came to 68%; in experiment [6], 94%.

On to `CCC1C(=O)N(S(C)(=O)=O)[C@H]2CCN(C(=O)[C@@H](N)C(C)C)[C@H]12` (stereo partly specified), for which the results for the inhibition in experiment [5] and in experiment [6] were 11% and 41%, respectively.

As usually defined, the IC50 is the concentration at which inhibition is half-maximal. The inhibition is how much of the control response was suppressed.
